In brackets after ≈: the same amount, converted by molar mass. Activity calls are given as the source filed them.
Tests used:
Mus musculus [1] = test: Toxicity in PS mouse allografted with mouse P388 cells assessed as change in body weight at 100 ug/kg relative to control; assay type: organism-based; conditions: in vivo, 0.1 mg/kg
Procedure, shortened: (§1)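 P388 (PS) leukemia in mice, 6 mice per dose group. Weight change is the difference in grams between treated and control animals. Survivors are recorded on toxicity day, normally 4 days after the first injection.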

Mus musculus [2] = test: Toxicity in PS mouse allografted with mouse P388 cells assessed as survival at 25 ug/kg after 4 days; assay type: organism-based; conditions: in vivo, 0.025 mg/kg, 96 h
Procedure, shortened: (§2)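 PS (P388) leukemic mice, six started per dose group. Toxicity scored as survivors on the toxicity day over the number of mice started. The toxicity day is normally 4 days after the first injection.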

Mus musculus [3] = test: Toxicity in PS mouse allografted with mouse P388 cells assessed as change in body weight at 1.6 ug/kg relative to control; assay type: organism-based; conditions: in vivo, 0.0016 mg/kg; procedure, shortened: as §1
Mus musculus [4] = test: Toxicity in PS mouse allografted with mouse P388 cells assessed as change in body weight at 6.2 ug/kg relative to control; assay type: organism-based; conditions: in vivo, 0.0062 mg/kg; procedure, shortened: as §1
Mus musculus [5] = test: Toxicity in PS mouse allografted with mouse P388 cells assessed as survival at 50 ug/kg after 4 days; assay type: organism-based; conditions: in vivo, 0.05 mg/kg, 96 h; procedure, shortened: as §2
Mus musculus [6] = test: Toxicity in PS mouse allografted with mouse P388 cells assessed as change in body weight at 200 ug/kg relative to control; assay type: organism-based; conditions: in vivo, 0.2 mg/kg; procedure, shortened: as §1
Mus musculus [7] = test: Toxicity in PS mouse allografted with mouse P388 cells assessed as survival at 12.5 ug/kg after 4 days; assay type: organism-based; conditions: in vivo, 0.0125 mg/kg, 96 h; procedure, shortened: as §2
KB = test: Cytotoxicity against human KB cells; assay type: functional; conditions: read-out: ED50 (the source's name)
Mus musculus [8] = test: Toxicity in PS mouse allografted with mouse P388 cells assessed as change in body weight at 3.1 ug/kg relative to control; assay type: organism-based; conditions: in vivo, 0.0031 mg/kg; procedure, shortened: as §1
Mus musculus [9] = test: Toxicity in PS mouse allografted with mouse P388 cells assessed as survival at 1.6 ug/kg after 4 days; assay type: organism-based; conditions: in vivo, 0.0016 mg/kg, 96 h; procedure, shortened: as §2
Mus musculus [10] = test: Toxicity in PS mouse allografted with mouse P388 cells assessed as change in body weight at 25 ug/kg relative to control; assay type: organism-based; conditions: in vivo, 0.025 mg/kg; procedure, shortened: as §1
P388 [11] = test: Antitumor activity against mouse P388 cells allografted in PS mouse assessed as median survival time at 100 ug/kg relative to control; assay type: functional
Procedure, shortened: (§3)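 P388 leukemia (PS) in mice, six mice started per dose group. Read-out is T/C: median survival time of the treated group divided by that of the untreated control group, expressed as a percent. The NIH protocol counts a compound as active when T/C > 125%.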

Mus musculus [12] = test: Toxicity in PS mouse allografted with mouse P388 cells assessed as survival at 100 ug/kg after 4 days; assay type: organism-based; conditions: in vivo, 0.1 mg/kg, 96 h; procedure, shortened: as §2
Mus musculus [13] = test: Toxicity in PS mouse allografted with mouse P388 cells assessed as survival at 6.2 ug/kg after 4 days; assay type: organism-based; conditions: in vivo, 0.0062 mg/kg, 96 h; procedure, shortened: as §2
P388 [14] = test: Antitumor activity against mouse P388 cells allografted in PS mouse assessed as median survival time at 25 ug/kg relative to control; assay type: functional; procedure, shortened: as §3
Mus musculus [15] = test: Toxicity in PS mouse allografted with mouse P388 cells assessed as change in body weight at 0.8 ug/kg relative to control; assay type: organism-based; conditions: in vivo, 0.0008 mg/kg
Procedure, shortened: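 PS (P388 leukemia) mice, six per dose group. Toxicity read as the difference in grams between the weights of treated and control animals.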

Mus musculus [16] = test: Toxicity in PS mouse allografted with mouse P388 cells assessed as survival at 0.8 ug/kg after 4 days; assay type: organism-based; conditions: in vivo, 0.0008 mg/kg, 96 h; procedure, shortened: as §2
Mus musculus [17] = test: Toxicity in PS mouse allografted with mouse P388 cells assessed as survival at 3.1 ug/kg after 4 days; assay type: organism-based; conditions: in vivo, 0.0031 mg/kg, 96 h; procedure, shortened: as §2
P388 [18] = test: Antitumor activity against mouse P388 cells allografted in PS mouse assessed as median survival time at 0.8 ug/kg relative to control; assay type: functional; procedure, shortened: as §3
P388 [19] = test: Antitumor activity against mouse P388 cells allografted in PS mouse assessed as median survival time at 6.2 ug/kg relative to control; assay type: functional; procedure, shortened: as §3
P388 [20] = test: Antitumor activity against mouse P388 cells allografted in PS mouse assessed as median survival time at 200 ug/kg relative to control; assay type: functional; procedure, shortened: as §3
P388 [21] = test: Antitumor activity against mouse P388 cells allografted in PS mouse assessed as median survival time at 50 ug/kg relative to control; assay type: functional; procedure, shortened: as §3
P388 [22] = test: Antitumor activity against mouse P388 cells allografted in PS mouse assessed as median survival time at 12.5 ug/kg relative to control; assay type: functional; procedure, shortened: as §3
Mus musculus [23] = test: Toxicity in PS mouse allografted with mouse P388 cells assessed as change in body weight at 50 ug/kg relative to control; assay type: organism-based; conditions: in vivo, 0.05 mg/kg; procedure, shortened: as §1
Mus musculus [24] = test: Toxicity in PS mouse allografted with mouse P388 cells assessed as change in body weight at 12.5 ug/kg relative to control; assay type: organism-based; conditions: in vivo, 0.0125 mg/kg; procedure, shortened: as §1
P388 [25] = test: Antitumor activity against mouse P388 cells allografted in PS mouse assessed as median survival time at 1.6 ug/kg relative to control; assay type: functional; procedure, shortened: as §3
Mus musculus [26] = test: Toxicity in PS mouse allografted with mouse P388 cells assessed as survival at 200 ug/kg after 4 days; assay type: organism-based; conditions: in vivo, 0.2 mg/kg, 96 h; procedure, shortened: as §2
P388 [27] = test: Antitumor activity against mouse P388 cells allografted in PS mouse assessed as median survival time at 3.1 ug/kg relative to control; assay type: functional; procedure, shortened: as §3
Tubulin (Homo sapiens) = Tubulin (Homo sapiens) (UniProt P68371+Q9H4B7+P0DPH7+P68366+Q13509+Q71U36+P04350+Q3ZCM7+P07437+P68363+Q9BQE3+Q6PEY2+Q13885+Q9BVA1+Q9BUF5); test: Inhibition of brain tubulin polymerization (unknown origin) at 37 degC by spectrophotometry
Paracentrotus lividus = test: Antimitotic activity against sea urchin eggs assessed as drug level causing inhibition of mitosis; assay type: functional; conditions: Egg
P388 [28] = test: Antitumor activity against mouse P388 cells allografted in PS mouse assessed as median survival time at 400 ug/kg relative to control; assay type: functional; procedure, shortened: as §3
Mus musculus [29] = test: Toxicity in PS mouse allografted with mouse P388 cells assessed as change in body weight at 400 ug/kg relative to control; assay type: organism-based; conditions: in vivo, 0.4 mg/kg; procedure, shortened: as §1
Mus musculus [30] = test: Toxicity in PS mouse allografted with mouse P388 cells assessed as survival at 400 ug/kg after 4 days; assay type: organism-based; conditions: in vivo, 0.4 mg/kg, 96 h; procedure, shortened: as §2

SMILES | Activity (Mus musculus [1]) [g] | Activity (Mus musculus [2]) | Activity (Mus musculus [3]) [g] | Activity (Mus musculus [4]) [g] | Activity (Mus musculus [5]) | Activity (Mus musculus [6]) [g] | Activity (Mus musculus [7]) | EC50 (KB) [ng/mL] | Activity (Mus musculus [8]) [g] | Activity (Mus musculus [9]) | Activity (Mus musculus [10]) [g] | T/C (P388 [11]) [%] | Activity (Mus musculus [12]) | Activity (Mus musculus [13]) | T/C (P388 [14]) [%] | Activity (Mus musculus [15]) [g] | T/C (P388 [20]) [%] | T/C (P388 [21]) [%] | Activity (Mus musculus [23]) [g] | Activity (Mus musculus [26]) | also measured
C/C=C/C(=O)O[C@H]1CC(=O)N(C)c2cc(cc(OC)c2Cl)C/C(C)=C/C=C/[C@@H](OC)[C@@]2(O)C[C@H](OC(=O)N2)[C@@H](C)[C@@H]2O[C@@]12C | -3.6 | Non-toxic | -4.5 | -3 | Non-toxic | -1.8 | Non-toxic | 0.23 (≈ 0.363 nM) | -1.7 | Non-toxic | -3.6 | 210 | Non-toxic | Non-toxic | 173 | -4.5 | 210 | 210 | -3.5 | Non-toxic | Activity (Mus musculus [16]): Non-toxic; Activity (Mus musculus [17]): Non-toxic; T/C (P388 [18]): 150%; T/C (P388 [19]): 160%; T/C (P388 [22]): 170%; Activity (Mus musculus [24]): -2.5 g; T/C (P388 [25]): 150%; T/C (P388 [27]): 150%
CCC(=O)O[C@H]1CC(=O)N(C)c2cc(cc(OC)c2Cl)C/C(C)=C/C=C/[C@@H](OC)[C@@]2(O)C[C@H](OC(=O)N2)[C@@H](C)[C@@H]2O[C@@]12C | -2 | Non-toxic | -0.8 | -1 | Non-toxic | -3.5 | Non-toxic | 0.21 (≈ 0.338 nM) | 1.3 | Non-toxic | -0.5 | <80 | Toxic | Non-toxic | 153 | -0.5 | <80 | 198 | -0.9 | Toxic | inhibition (Tubulin (Homo sapiens)): Active; Activity (Mus musculus [16]): Non-toxic; Activity (Mus musculus [17]): Non-toxic; T/C (P388 [18]): 110%; T/C (P388 [19]): 140%; T/C (P388 [22]): 163%; Activity (Mus musculus [24]): -0.3 g; T/C (P388 [25]): 129%; Activity (Paracentrotus lividus): 1 nM; T/C (P388 [27]): 131%
COc1cc2cc(c1Cl)N(C)C(=O)C[C@H](OC(=O)[C@H](C)N(C)C(C)=O)[C@]1(C)O[C@H]1[C@H](C)[C@@H]1C[C@@](OC)(NC(=O)O1)[C@H](OC)/C=C/C=C(\C)C2 | -0.9 |  |  |  | Non-toxic | -0.7 |  | 0.19 (≈ 0.269 nM) |  |  |  | 104 | Non-toxic |  |  |  | 93 | 101 | -2.3 | Non-toxic | T/C (P388 [28]): 139%; Activity (Mus musculus [29]): -0.9 g; Activity (Mus musculus [30]): Non-toxic; inhibition (Tubulin (Homo sapiens)): Active; Activity (Paracentrotus lividus): 1 ×10⁻⁸ mol/L
